Results as given in PubChem BioAssay.
Inconclusive results are not listed.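 The calls were made as follows, unless noted: active = growth inhibition above 25% in both replicates, a cutoff set 3 SD above the mean; inconclusive = above 25% in only one replicate; inactive = the rest.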

Legend:
[1] = S. cerevisiae growth inhibition in permissive medium (OD615), pilot counter-assay for S. cerevisiae lifespan shortening project, permissive growth control (AID 705); conditions: OD615, 24 h, at 10 µM, hits give high values
Outline: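 assay system = Saccharomyces cerevisiae strain carrying genetically modified DeaD replicative-lifespan system | technique = absorbance (optical density) at 615 nm | buffer or medium = permissive raffinose/galactose medium | timing = cells pre-grown 4 h, then 24 h compound exposure, 30 °C humidified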

[2] = S. cerevisiae growth inhibition in restrictive medium, OD615, pilot screen, restrictive growth control, yeast lifespan reduction project (AID 706;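 active = growth inhibition above a set limit, 3 SD over mean compound inhibition, in both replicates, cut at about 43% in these data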;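 also: modified DeaD lifespan yeast strain shifted to restrictive glucose medium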); conditions: OD615, 48 h, at 10 µM, hits give high values
Outline: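 System: modified S. cerevisiae. Buffer or medium: CSMM-D glucose medium. Incubation: 4 h pre-growth plus 48 h compound exposure, 30 °C. Detection: absorbance (optical density) measured at 615 nm.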

[3] = doxorubicin toxicity protection in MRP-1 cells – H69AR cells, CellTiter-Glo, duplicate, MRP-1 activator project, pilot screen (AID 807;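 active = viability increase at or above a cutoff of the median across tested compounds plus 3 SD, cut at about 8.5% in these data, passing the limit was not always enough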;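 also: compound pretreatment 18-22 h then 72 h combined with doxorubicin; 0% = doxorubicin alone and 100% = vehicle without doxorubicin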); conditions: H69AR viability with doxorubicin, CellTiter-Glo luminescence; at 10 µM; hits give high values
[4] = viability of HCT116 without oncogenic beta-catenin – human colon tumor cells, pilot screen (AID 823;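 active = cell viability at or below a set limit in both duplicate runs, the limit being the all-compound median minus 4 SD, cut at about 23% in these data, passing the limit was not always enough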;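 also: 0% = wells killed by 20 µM Hyamine and 100% = untreated DMSO cell wells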); conditions: HCT116 beta-catenin knockout viability, CellTiter-Glo, 60 h; at 10 µM; hits give low values
[5] = viability of PTEN-null HCT116 cells – cell-based, HCT116 clonal line, CellTiter-Glo, pilot screen (AID 824;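 active = viability at or below 27.92% in each of two runs, the all-compound median minus 4 SD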;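 also: 0% = 20 µM Hyamine control and 100% = vehicle cell control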); conditions: HCT116 PTEN-deleted viability, 60 h, at 10 µM, hits give low values
[6] = RAM pathway blockade in budding yeast – dse1pr::URA3 reporter, 5-FOA selection, pilot screen (AID 869;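 active = inhibition over a set limit, the all-compound mean plus 3 SD, in both replicate runs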;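 also: 0% = DMSO wells with no growth and 100% = 10 µM 1-NA-PP1 with full growth; RAM network block rescues cells from 5-FOA so hits raise OD615 growth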); conditions: S. cerevisiae dse1pr::URA3 5-FOA growth, OD615, 2 d; at 10 µM; hits give high values; strain carries analog-sensitive mutant Cbk1 kinase
[7] = RAM signaling pathway blockade in yeast – S. cerevisiae, Pdr1DBD-CYC8 efflux-inhibited sensitized strain, primary screen (AID 1298;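 active = RAM network inhibition above 8.4% in each of two replicates, 3 SD over the compound average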;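 also: 0% = DMSO untreated cells without growth and 100% = 10 µM 1-NA-PP1 full growth; higher means more yeast growth rescued from 5-FOA killing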); conditions: S. cerevisiae cbk1-as DSE1-URA3 strain, 5-FOA growth OD615, 2 d; at 50 µM; hits give high values

CCCNC(=O)c1noc2c1CCc1ccccc1-2
inactive: growth inhibition [1] -1.21% | growth inhibition [2] 5.41% | viability increase [3] -1.54% | viability [4] 98.3% | viability [5] 104% | inhibition [6] 0.305% | RAM network inhibition [7] -1.13%

CCN(C(=O)CSc1nnnn1-c1cc(C)ccc1OC)C1CCS(=O)(=O)C1 (stereo not drawn)
inactive: growth inhibition [1] -6.25% | growth inhibition [2] 4.34% | viability increase [3] -1.65% | viability [4] 99% | viability [5] 94.6% | inhibition [6] 1.56% | RAM network inhibition [7] -1.67%

Cc1ccc(S(=O)(=O)N2CCN(C(=O)CSc3nnc(C)s3)C2)cc1
inactive: growth inhibition [1] -14.3% | growth inhibition [2] -10.7% | viability increase [3] -1.75% | viability [4] 91.9% | viability [5] 87.3% | inhibition [6] 1.31% | RAM network inhibition [7] -0.22%

O=C(NC1CCCCC1)c1ccc(S(=O)(=O)N2CCOCC2)cc1
inactive: growth inhibition [1] -2.04% | growth inhibition [2] -2.56% | viability increase [3] 0.17% | viability [4] 104% | viability [5] 101% | inhibition [6] 0.855% | RAM network inhibition [7] -0.73%

c1ccc(OCCOCCSc2ncccn2)cc1
inactive: growth inhibition [1] 1.54% | growth inhibition [2] -1.09% | viability increase [3] 2.36% | viability [4] 101% | viability [5] 98.4% | inhibition [6] 0.395% | RAM network inhibition [7] 3.21%

N#CCn1c(C2CCCCC2)nc2ccccc2c1=O
inactive: growth inhibition [1] -27% | growth inhibition [2] -22.9% | viability increase [3] -4.23% | viability [4] 90.2% | viability [5] 84.5% | inhibition [6] 0.79% | RAM network inhibition [7] 3.71%

Cn1c(SCC(=O)Nc2ccc(F)cc2F)nnc1-c1cccnc1
inactive: growth inhibition [1] -13.9% | growth inhibition [2] -8.12% | viability increase [3] -0.94% | viability [4] 104% | viability [5] 95% | inhibition [6] 3.28% | RAM network inhibition [7] -0.27%

Cc1ccc(CC2S/C(=C(/C#N)C(=O)NCc3ccco3)N(c3ccccc3)C2=O)cc1 (stereo not drawn)
inactive: growth inhibition [1] 1.42% | growth inhibition [2] 2.41% | viability increase [3] -7.76% | viability [4] 45% | viability [5] 60.6% | inhibition [6] 0.44% | RAM network inhibition [7] 1.64%

CCOC(=O)Cc1csc(NC(NC(=O)CC)(C(F)(F)F)C(F)(F)F)n1
inactive: growth inhibition [1] 0.765% | growth inhibition [2] -2.19% | viability increase [3] -0.75% | viability [4] 99.6% | viability [5] 96.7% | inhibition [6] 3.13% | RAM network inhibition [7] 6.43%

O=C(NC1CCCCC1)C1CCN(S(=O)(=O)c2cccc3cccnc23)CC1
inactive: growth inhibition [1] 4.71% | growth inhibition [2] -0.575% | viability increase [3] -0.83% | viability [4] 101% | viability [5] 102% | inhibition [6] 0.46% | RAM network inhibition [7] 1.34%

Cc1c(N=C2C(=O)Nc3ccccc32)c(=O)n(-c2ccccc2)n1C
inactive: growth inhibition [1] -1.19% | growth inhibition [2] 0.225% | viability increase [3] -2.29% | viability [4] 108% | viability [5] 90.3% | inhibition [6] 0.61% | RAM network inhibition [7] 1.79%

c1ccc(N2CCN(C3CCSC3)CC2)cc1 (stereo not drawn)
inactive: growth inhibition [1] -20.2% | growth inhibition [2] -15.7% | viability increase [3] 1.11% | viability [4] 96% | viability [5] 94.3% | inhibition [6] 1.05% | RAM network inhibition [7] -1.2%

O=C(O)CCC(=O)N1CCc2cc(S(=O)(=O)N3CCC(Cc4ccccc4)CC3)ccc21
inactive: growth inhibition [1] -6.24% | growth inhibition [2] 0.935% | viability increase [3] -2.63% | viability [4] 97.8% | viability [5] 82.2% | inhibition [6] 1.47% | RAM network inhibition [7] 3.85%

O=C1c2ccccc2C(Nc2ccc3c(c2)OCCO3)N1c1ccccn1 (stereo not drawn)
inactive: growth inhibition [1] -10.6% | growth inhibition [2] -13.5% | viability increase [3] -1.97% | viability [4] 81.5% | viability [5] 85.6% | inhibition [6] 1.86% | RAM network inhibition [7] 4.05%

Oc1ccc(-c2nc3cnccn3c2Nc2ccc3c(c2)OCCO3)cc1
inactive: growth inhibition [1] 2% | growth inhibition [2] 6.18% | viability increase [3] -6.18% | viability [4] 83.7% | viability [5] 83.8% | inhibition [6] 1.58% | RAM network inhibition [7] 7.64%

Nc1cccc(C(=O)Nc2ccc(N)cc2Cl)c1
inactive: growth inhibition [1] -18.5% | growth inhibition [2] -7.93% | viability increase [3] -0.9% | viability [4] 103% | viability [5] 106% | inhibition [6] 2.42% | RAM network inhibition [7] 2.91%

Cc1ccccc1NC(=O)CCN1CCN(Cc2ccccc2)CC1
inactive: growth inhibition [1] -9.43% | growth inhibition [2] 3.58% | viability increase [3] -3.29% | viability [4] 94.8% | viability [5] 89.6% | inhibition [6] 1.85% | RAM network inhibition [7] 5.05%

COc1ccc(Cl)cc1Nc1cc(C)nc2nc(C)nn12
inactive: growth inhibition [1] -5.01% | growth inhibition [2] -6.77% | viability increase [3] -3.12% | viability [4] 103% | viability [5] 94.8% | inhibition [6] -0.515% | RAM network inhibition [7] 3.45%

C=CCSC1=N/C(=C\c2ccc3c(c2)OCO3)C(=O)S1
inactive: growth inhibition [1] -6.71% | growth inhibition [2] -9.09% | viability increase [3] -5.28% | viability [4] 103% | viability [5] 96.7% | inhibition [6] 4.59% | RAM network inhibition [7] 7.07%

CCOc1ccc(-c2noc(CCC(=O)O)n2)cc1
inactive: growth inhibition [1] 6.08% | growth inhibition [2] -3.1% | viability increase [3] 0.28% | viability [4] 102% | viability [5] 95.1% | inhibition [6] 1.56% | RAM network inhibition [7] 0.42%

CCCSc1nc2c(c(=O)n1CC)SC(C)C2 (stereo not drawn)
inactive: growth inhibition [1] -2.71% | growth inhibition [2] -13% | viability increase [3] -2.02% | viability [4] 105% | viability [5] 88.5% | inhibition [6] 1.4% | RAM network inhibition [7] 2.48%

CCOc1ccc2nc(N3CCC(C(=O)Nc4nnc(CC)s4)CC3)sc2c1
inactive: growth inhibition [1] -13.1% | growth inhibition [2] -21.7% | viability increase [3] -0.45% | viability [4] 95.8% | viability [5] 95.1% | inhibition [6] 2.67% | RAM network inhibition [7] 6.98%

O=C(NCCCN1CCOCC1)NC12CC3CC(CC(C3)C1)C2
inactive: growth inhibition [1] -1.84% | growth inhibition [2] 2.31% | viability increase [3] -0.98% | viability [4] 104% | viability [5] 105% | inhibition [6] 0.625% | RAM network inhibition [7] 0.01%

CCOC(=O)c1c(NC(=O)c2cc(C3CC3)on2)sc(C(C)=O)c1C
inactive: growth inhibition [1] -3.19% | growth inhibition [2] 0.635% | viability increase [3] -1.49% | viability [4] 104% | viability [5] 93.3% | inhibition [6] 1.64% | RAM network inhibition [7] -0.58%
